# Measured values taken from ChEMBL document CHEMBL3259712, “New 5-unsubstituted dihydropyridines with improved CaV1.3 selectivity as potential neuroprotective agents against ischemic injury” (J Med Chem, 2014).
# Target: Voltage-dependent L-type calcium channel subunit alpha-1C (Rattus norvegicus, UniProt P22002)
# Experiment: Inhibition of rat Cav1.2 channel in rat mesenteric artery assessed as relaxation of 70 mM K+ induced contraction
# Assay type: tissue-based
# Conditions: not given
# Summary of the method: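 Third-order mesenteric artery segments (2 mm) from 6-month-old Wistar Kyoto rats on a wire myograph, isometric tension, Krebs−Henseleit at 37 °C, pH 7.4. Segments equilibrated, stretched to optimal diameter, tested with 120 mM KCl, endothelium checked with 10 μM acetylcholine.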
# Sequence of Voltage-dependent L-type calcium channel subunit alpha-1C (P22002 whole entry): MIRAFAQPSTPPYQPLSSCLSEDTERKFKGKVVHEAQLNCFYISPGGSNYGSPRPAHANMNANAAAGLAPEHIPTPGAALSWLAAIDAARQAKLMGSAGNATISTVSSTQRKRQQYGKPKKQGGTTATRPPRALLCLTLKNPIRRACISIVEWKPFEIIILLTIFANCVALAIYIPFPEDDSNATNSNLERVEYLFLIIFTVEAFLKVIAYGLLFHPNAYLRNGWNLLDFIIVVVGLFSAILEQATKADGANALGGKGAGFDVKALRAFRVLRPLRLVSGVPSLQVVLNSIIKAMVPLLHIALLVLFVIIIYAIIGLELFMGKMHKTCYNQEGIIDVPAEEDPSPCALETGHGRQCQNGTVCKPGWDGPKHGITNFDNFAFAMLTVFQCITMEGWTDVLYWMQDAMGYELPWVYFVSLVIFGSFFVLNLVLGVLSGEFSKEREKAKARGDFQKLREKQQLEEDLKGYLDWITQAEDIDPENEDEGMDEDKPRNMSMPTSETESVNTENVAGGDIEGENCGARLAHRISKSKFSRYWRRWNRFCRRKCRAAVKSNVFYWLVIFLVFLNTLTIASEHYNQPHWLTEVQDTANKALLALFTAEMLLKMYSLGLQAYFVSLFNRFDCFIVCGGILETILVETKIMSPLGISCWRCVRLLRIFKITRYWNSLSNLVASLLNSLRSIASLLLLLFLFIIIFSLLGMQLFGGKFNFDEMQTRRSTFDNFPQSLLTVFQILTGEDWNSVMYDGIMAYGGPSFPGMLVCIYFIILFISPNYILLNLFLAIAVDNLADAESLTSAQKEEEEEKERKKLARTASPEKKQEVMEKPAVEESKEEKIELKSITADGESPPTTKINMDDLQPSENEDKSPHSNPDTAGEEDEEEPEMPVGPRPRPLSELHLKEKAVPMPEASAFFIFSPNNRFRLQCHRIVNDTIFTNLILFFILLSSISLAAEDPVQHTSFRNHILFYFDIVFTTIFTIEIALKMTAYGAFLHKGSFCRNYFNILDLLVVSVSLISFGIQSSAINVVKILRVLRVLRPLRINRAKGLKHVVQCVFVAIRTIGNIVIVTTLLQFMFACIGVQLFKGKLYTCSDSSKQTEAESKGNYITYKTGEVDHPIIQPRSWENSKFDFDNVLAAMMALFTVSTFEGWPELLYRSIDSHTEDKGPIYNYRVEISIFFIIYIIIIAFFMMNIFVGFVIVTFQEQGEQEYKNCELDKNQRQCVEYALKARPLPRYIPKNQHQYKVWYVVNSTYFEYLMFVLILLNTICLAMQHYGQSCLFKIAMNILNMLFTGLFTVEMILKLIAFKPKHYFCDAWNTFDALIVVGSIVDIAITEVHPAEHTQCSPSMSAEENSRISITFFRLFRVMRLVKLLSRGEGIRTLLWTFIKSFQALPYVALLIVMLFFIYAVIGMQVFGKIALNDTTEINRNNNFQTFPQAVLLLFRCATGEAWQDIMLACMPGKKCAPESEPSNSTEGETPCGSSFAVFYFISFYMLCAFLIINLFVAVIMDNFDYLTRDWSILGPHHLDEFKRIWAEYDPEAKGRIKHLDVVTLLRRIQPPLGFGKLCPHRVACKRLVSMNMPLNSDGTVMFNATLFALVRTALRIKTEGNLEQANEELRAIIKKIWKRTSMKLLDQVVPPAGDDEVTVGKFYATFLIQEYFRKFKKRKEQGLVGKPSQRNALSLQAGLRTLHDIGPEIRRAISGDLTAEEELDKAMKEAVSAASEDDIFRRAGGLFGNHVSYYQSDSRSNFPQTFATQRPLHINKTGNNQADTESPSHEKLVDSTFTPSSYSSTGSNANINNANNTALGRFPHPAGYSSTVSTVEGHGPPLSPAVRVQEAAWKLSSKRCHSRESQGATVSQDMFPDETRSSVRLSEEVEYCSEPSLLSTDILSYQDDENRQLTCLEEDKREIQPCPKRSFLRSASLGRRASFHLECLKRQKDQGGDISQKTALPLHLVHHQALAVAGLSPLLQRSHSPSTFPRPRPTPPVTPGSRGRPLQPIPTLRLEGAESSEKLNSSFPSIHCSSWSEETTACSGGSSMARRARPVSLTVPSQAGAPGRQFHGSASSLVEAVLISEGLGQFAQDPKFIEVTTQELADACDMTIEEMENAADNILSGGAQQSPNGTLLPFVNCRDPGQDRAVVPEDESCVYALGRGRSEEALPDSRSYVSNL
row,SMILES,IC50 [µM]
1,CCOC(=O)C1=C(C)NC(c2ccccc2)=CC1c1ccc(C)cc1 (configuration not stated),10.6
2,CC1(C)CC(=O)C2=C(C1)NC(c1ccccc1)=CC2c1ccccc1 (configuration not stated),0.34
3,CC1=C(C(=O)SC(C)(C)C)C(/C(C)=C/c2ccccc2)C=C(c2ccccc2)N1 (configuration not stated),20.3

# Same assay, conditions: rat
row,SMILES,inhibition (INH)
1,CC1=C(C(=O)SC(C)(C)C)C(c2ccccc2)C=C(c2ccccc2)N1 (configuration not stated),Dose-dependent effect
2,COc1ccc(C2C=C(c3ccccc3)NC(C)=C2C(=O)SC(C)(C)C)cc1 (configuration not stated),Dose-dependent effect
3,CCOC(=O)C1=C(C)NC(c2ccccc2)=CC1c1ccc(C)cc1 (configuration not stated),Dose-dependent effect
4,CCOC(=O)C1=C(C)NC(c2ccc(Cl)cc2)=CC1c1ccc(Cl)cc1 (configuration not stated),Dose-dependent effect
5,CC1(C)CC(=O)C2=C(C1)NC(c1ccccc1)=CC2c1ccccc1 (configuration not stated),Dose-dependent effect
6,CC1=C(C(=O)SC(C)(C)C)C(/C(C)=C/c2ccccc2)C=C(c2ccccc2)N1 (configuration not stated),Dose-dependent effect

# Tested on: SH-SY5Y
# Experiment: Neuroprotective activity against rotenone-oligomycin A-induced oxidative stress in human SH-SY5Y cells assessed as protection incubated with rot/oligo for 8 hrs followed by treated with compound at 5 uM for 16 hrs by MTT assay relative to control
# Assay type: functional
# Conditions: not given
# Summary of the method: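 SH-SY5Y cells cultured 24 h, then exposed to rotenone/oligomycin A (30/10 μM) for 8 h at 37 °C. Stressor was removed and cells incubated 16 h with compound in 1% FBS medium. Melatonin 0.3 μM was the positive control, and compounds were used at 5 μM. Viability by MTT; % protection against basal as 100%, normalized to rot/olig toxicity; five to seven cultures in triplicate.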
row,SMILES,Activity [%]
1,COc1ccc(C2C=C(c3ccccc3)NC(C)=C2C(=O)SC(C)(C)C)cc1 (configuration not stated),38.6
2,CCOC(=O)C1=C(C)NC(c2ccccc2)=CC1c1ccc(C)cc1 (configuration not stated),60.1
3,CC1=C(C(=O)SC(C)(C)C)C(/C(C)=C/c2ccccc2)C=C(c2ccccc2)N1 (configuration not stated),52.2

# Target: Voltage-dependent L-type calcium channel subunit alpha-1D (Homo sapiens, UniProt Q01668)
# Experiment: Inhibition of human Cav1.3 channel in human SH-SY5Y cells assessed as 70 mM K+ induced calcium elevation compound treated 15 mins before stimulus by Fluo-4/AM assay
# Assay type: cell-based
# Conditions: not given
# Summary of the method: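 SH-SY5Y cells grown 2 days, loaded with 10 μM Fluo-4/AM for 1 h at 37 °C in serum-free medium, washed with Krebs-HEPES and held 15 min at room temperature. Compound applied 15 min before 70 mM KCl.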
# Sequence of Voltage-dependent L-type calcium channel subunit alpha-1D (Q01668 whole entry): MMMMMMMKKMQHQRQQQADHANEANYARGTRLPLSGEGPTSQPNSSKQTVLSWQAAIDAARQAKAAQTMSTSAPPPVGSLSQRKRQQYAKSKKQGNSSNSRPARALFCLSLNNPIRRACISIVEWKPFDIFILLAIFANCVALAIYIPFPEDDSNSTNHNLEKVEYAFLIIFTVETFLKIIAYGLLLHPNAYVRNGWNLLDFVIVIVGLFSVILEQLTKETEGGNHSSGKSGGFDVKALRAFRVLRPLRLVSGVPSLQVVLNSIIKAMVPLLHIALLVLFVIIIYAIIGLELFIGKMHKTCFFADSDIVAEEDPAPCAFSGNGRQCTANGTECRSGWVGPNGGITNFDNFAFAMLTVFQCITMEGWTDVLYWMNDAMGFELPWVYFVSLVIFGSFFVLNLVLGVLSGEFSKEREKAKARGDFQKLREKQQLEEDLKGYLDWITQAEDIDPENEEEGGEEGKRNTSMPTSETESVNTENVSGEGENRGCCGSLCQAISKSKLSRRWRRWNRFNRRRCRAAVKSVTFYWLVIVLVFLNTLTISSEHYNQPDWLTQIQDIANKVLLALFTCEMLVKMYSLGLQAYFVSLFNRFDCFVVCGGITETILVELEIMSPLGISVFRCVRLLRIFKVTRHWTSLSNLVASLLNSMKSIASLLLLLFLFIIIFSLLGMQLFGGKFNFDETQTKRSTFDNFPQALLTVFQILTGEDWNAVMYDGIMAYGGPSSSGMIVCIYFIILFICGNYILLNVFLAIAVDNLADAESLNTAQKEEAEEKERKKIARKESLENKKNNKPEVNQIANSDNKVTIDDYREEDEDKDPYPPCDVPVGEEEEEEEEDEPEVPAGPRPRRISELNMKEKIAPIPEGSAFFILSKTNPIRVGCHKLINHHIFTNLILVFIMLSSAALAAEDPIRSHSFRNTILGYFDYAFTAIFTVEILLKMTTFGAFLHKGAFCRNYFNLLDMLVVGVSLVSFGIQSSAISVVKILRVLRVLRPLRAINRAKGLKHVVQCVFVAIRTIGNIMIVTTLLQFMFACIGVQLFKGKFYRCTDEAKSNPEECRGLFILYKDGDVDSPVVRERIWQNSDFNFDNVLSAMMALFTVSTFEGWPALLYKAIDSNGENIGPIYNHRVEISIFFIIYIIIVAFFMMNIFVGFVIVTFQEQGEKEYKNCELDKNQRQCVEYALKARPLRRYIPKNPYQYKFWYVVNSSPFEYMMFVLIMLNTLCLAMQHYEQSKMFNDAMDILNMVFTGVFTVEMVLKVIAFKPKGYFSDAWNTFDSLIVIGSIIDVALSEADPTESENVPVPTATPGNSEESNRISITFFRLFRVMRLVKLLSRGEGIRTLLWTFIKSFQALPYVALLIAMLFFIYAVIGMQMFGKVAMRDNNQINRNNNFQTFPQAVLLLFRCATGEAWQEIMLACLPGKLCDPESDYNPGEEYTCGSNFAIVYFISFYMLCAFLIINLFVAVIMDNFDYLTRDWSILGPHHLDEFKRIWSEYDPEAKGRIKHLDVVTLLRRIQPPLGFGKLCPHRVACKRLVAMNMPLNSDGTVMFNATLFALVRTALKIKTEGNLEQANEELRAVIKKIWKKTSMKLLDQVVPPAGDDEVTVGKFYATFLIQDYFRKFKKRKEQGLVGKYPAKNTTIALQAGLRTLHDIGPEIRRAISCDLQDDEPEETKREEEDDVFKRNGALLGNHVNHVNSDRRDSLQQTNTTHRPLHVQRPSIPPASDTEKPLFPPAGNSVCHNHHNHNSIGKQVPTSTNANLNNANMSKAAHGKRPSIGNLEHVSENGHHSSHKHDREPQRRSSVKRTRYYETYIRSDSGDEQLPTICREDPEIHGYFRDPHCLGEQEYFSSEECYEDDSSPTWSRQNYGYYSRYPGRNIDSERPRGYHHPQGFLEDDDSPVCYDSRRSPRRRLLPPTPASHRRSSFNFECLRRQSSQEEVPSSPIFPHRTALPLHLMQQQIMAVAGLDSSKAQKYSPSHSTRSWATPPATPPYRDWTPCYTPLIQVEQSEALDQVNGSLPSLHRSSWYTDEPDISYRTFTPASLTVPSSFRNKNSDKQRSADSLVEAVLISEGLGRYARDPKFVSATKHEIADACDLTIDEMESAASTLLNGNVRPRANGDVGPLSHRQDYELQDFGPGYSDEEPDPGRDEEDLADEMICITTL
SMILES,IC50 [µM],inhibition [%]
CC1=C(C(=O)SC(C)(C)C)C(c2ccccc2)C=C(c2ccccc2)N1 (configuration not stated),95.8,–
COc1ccc(C2C=C(c3ccccc3)NC(C)=C2C(=O)SC(C)(C)C)cc1 (configuration not stated),26.8,–
CCOC(=O)C1=C(C)NC(c2ccccc2)=CC1c1ccc(C)cc1 (configuration not stated),20.6,43
CCOC(=O)C1=C(C)NC(c2ccc(Cl)cc2)=CC1c1ccc(Cl)cc1 (configuration not stated),28.4,–
CC1(C)CC(=O)C2=C(C1)NC(c1ccccc1)=CC2c1ccccc1 (configuration not stated),2.8,79
CC1=C(C(=O)SC(C)(C)C)C(/C(C)=C/c2ccccc2)C=C(c2ccccc2)N1 (configuration not stated),63.1,–

# Tested on: Hippocampus
# Experiment: Neuroprotective activity against oxygen-glucose deprivation induced-oxidative stress in rat hippocampal slices assessed as maximum protection treated at 10 uM during 120 mins of reoxygenation period by MTT assay (Rvb =40%)
# Assay type: functional
# Conditions: not given
# Summary of the method: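 Transverse hippocampal slices ([…] as printed) from adult male Sprague−Dawley rats (275−325 g). After 30 min stabilization, 15 min OGD at 37 °C in glucose-free Krebs (2-deoxyglucose) under 95% N₂/5% CO₂, then 120 min reoxygenation in oxygenated Krebs with compound (1, 3, 10 μM) present. MTT at 0.5 mg/mL for 30 min at 37 °C; control slices set as 100%; five experiments.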
row,SMILES,Activity [%]
1,CCOC(=O)C1=C(C)NC(c2ccccc2)=CC1c1ccc(C)cc1 (configuration not stated),45
2,CC1=C(C(=O)SC(C)(C)C)C(/C(C)=C/c2ccccc2)C=C(c2ccccc2)N1 (configuration not stated),45

# Tested on: SH-SY5Y
# Experiment: Neuroprotective activity against rotenone-oligomycin A-induced oxidative stress in human SH-SY5Y cells assessed as survival at 5 uM co-incubated rot/oligo for 24 hrs by MTT assay (Rvb =65.6 +/- 1.3%)
# Assay type: functional
# Conditions: read-out: Survival
row,SMILES,viability at 5 µM [%]
1,CC1=C(C(=O)SC(C)(C)C)C(c2ccccc2)C=C(c2ccccc2)N1 (configuration not stated),79.5
2,COc1ccc(C2C=C(c3ccccc3)NC(C)=C2C(=O)SC(C)(C)C)cc1 (configuration not stated),82.3
3,CCOC(=O)C1=C(C)NC(c2ccccc2)=CC1c1ccc(C)cc1 (configuration not stated),83.5
4,CCOC(=O)C1=C(C)NC(c2ccc(Cl)cc2)=CC1c1ccc(Cl)cc1 (configuration not stated),69.9
5,CC1(C)CC(=O)C2=C(C1)NC(c1ccccc1)=CC2c1ccccc1 (configuration not stated),74.6
6,CC1=C(C(=O)SC(C)(C)C)C(/C(C)=C/c2ccccc2)C=C(c2ccccc2)N1 (configuration not stated),83.7

# Tested on: not listed separately
# Experiment: Selectivity ratio of IC50 for human Cav1.3 channel to IC50 for rat Cav1.2 channel
# Conditions: not given
row,SMILES,Ratio IC50
1,CCOC(=O)C1=C(C)NC(c2ccccc2)=CC1c1ccc(C)cc1 (configuration not stated),1.9
2,CC1(C)CC(=O)C2=C(C1)NC(c1ccccc1)=CC2c1ccccc1 (configuration not stated),8.3
3,CC1=C(C(=O)SC(C)(C)C)C(/C(C)=C/c2ccccc2)C=C(c2ccccc2)N1 (configuration not stated),3.1

# Tested on: SH-SY5Y
# Experiment: Neuroprotective activity against K+ induced Ca2+ overload in human SH-SY5Y cells assessed as survival at 5 uM after 24 hrs by MTT assay (reference value: 52.1 +/- 3.5%)
# Assay type: functional
# Conditions: read-out: Survival
row,SMILES,viability at 5 µM [%]
1,CC1=C(C(=O)SC(C)(C)C)C(c2ccccc2)C=C(c2ccccc2)N1 (configuration not stated),68
2,COc1ccc(C2C=C(c3ccccc3)NC(C)=C2C(=O)SC(C)(C)C)cc1 (configuration not stated),66.7
3,CCOC(=O)C1=C(C)NC(c2ccccc2)=CC1c1ccc(C)cc1 (configuration not stated),72.3
4,CCOC(=O)C1=C(C)NC(c2ccc(Cl)cc2)=CC1c1ccc(Cl)cc1 (configuration not stated),65.1
5,CC1(C)CC(=O)C2=C(C1)NC(c1ccccc1)=CC2c1ccccc1 (configuration not stated),64
6,CC1=C(C(=O)SC(C)(C)C)C(/C(C)=C/c2ccccc2)C=C(c2ccccc2)N1 (configuration not stated),69

# Tested on: SH-SY5Y
# Experiment: Neuroprotective activity against K+ induced Ca2+ overload in human SH-SY5Y cells assessed as protection at 5 uM after 24 hrs by MTT assay relative to control
# Assay type: functional
# Conditions: not given
# Summary of the method: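 SH-SY5Y cells, 1 × 10⁵/well, 1% FBS medium, up to 13 passages. Compound diluted from 10⁻² M DMSO stock to 5 μM and co-incubated 24 h with 70 mM K⁺ (hypertonic); DMSO-only controls. MTT at 5 mg/mL for 2 h at 37 °C, read at 540 nm. % protection computed against basal as 100% survival and normalized to K⁺ toxicity; at least five cultures in triplicate.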
row,SMILES,Activity [%]
1,CC1=C(C(=O)SC(C)(C)C)C(c2ccccc2)C=C(c2ccccc2)N1 (configuration not stated),34.1
2,COc1ccc(C2C=C(c3ccccc3)NC(C)=C2C(=O)SC(C)(C)C)cc1 (configuration not stated),31.3
3,CCOC(=O)C1=C(C)NC(c2ccccc2)=CC1c1ccc(C)cc1 (configuration not stated),39.8
4,CCOC(=O)C1=C(C)NC(c2ccc(Cl)cc2)=CC1c1ccc(Cl)cc1 (configuration not stated),24.8
5,CC1(C)CC(=O)C2=C(C1)NC(c1ccccc1)=CC2c1ccccc1 (configuration not stated),21.4
6,CC1=C(C(=O)SC(C)(C)C)C(/C(C)=C/c2ccccc2)C=C(c2ccccc2)N1 (configuration not stated),35.3

# Tested on: SH-SY5Y
# Experiment: Neuroprotective activity against rotenone-oligomycin A-induced oxidative stress in human SH-SY5Y cells assessed as protection at 5 uM co-incubated rot/oligo for 24 hrs by MTT assay relative to control
# Assay type: functional
# Conditions: not given
# Summary of the method: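 SH-SY5Y cells in 1% FBS medium co-incubated 24 h with compound and rotenone/oligomycin A (30/10 μM). Melatonin 0.3 μM was the positive control, and compounds were used at 5 μM. Viability by MTT reduction at 540 nm. % protection computed against basal as 100% and normalized to rot/olig toxicity; five to seven cultures in triplicate.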
row,SMILES,Activity [%]
1,CC1=C(C(=O)SC(C)(C)C)C(c2ccccc2)C=C(c2ccccc2)N1 (configuration not stated),39.6
2,COc1ccc(C2C=C(c3ccccc3)NC(C)=C2C(=O)SC(C)(C)C)cc1 (configuration not stated),45.7
3,CCOC(=O)C1=C(C)NC(c2ccccc2)=CC1c1ccc(C)cc1 (configuration not stated),53.3
4,CCOC(=O)C1=C(C)NC(c2ccc(Cl)cc2)=CC1c1ccc(Cl)cc1 (configuration not stated),11.9
5,CC1(C)CC(=O)C2=C(C1)NC(c1ccccc1)=CC2c1ccccc1 (configuration not stated),26.9
6,CC1=C(C(=O)SC(C)(C)C)C(/C(C)=C/c2ccccc2)C=C(c2ccccc2)N1 (configuration not stated),52.4

# Tested on: SH-SY5Y
# Experiment: Neuroprotective activity against rotenone-oligomycin A-induced oxidative stress in human SH-SY5Y cells assessed as survival incubated with rot/oligo for 8 hrs followed by treated with compound at 5 uM for 16 hrs by MTT assay (Rvb =70.6 +/- 1.8%)
# Assay type: functional
# Conditions: read-out: Survival
# Summary of the method: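 SH-SY5Y cells cultured 24 h, then exposed to rotenone/oligomycin A (30/10 μM) for 8 h at 37 °C. Stressor removed; compound in 1% FBS medium added for 16 h. DMSO-only control. MTT reduction (5 mg/mL, 2 h, 37 °C; OD 540 nm). Survival relative to untreated basal; mean ± SEM of five to seven cultures in triplicate.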
row,SMILES,viability at 5 µM [%]
1,COc1ccc(C2C=C(c3ccccc3)NC(C)=C2C(=O)SC(C)(C)C)cc1 (configuration not stated),81.8
2,CCOC(=O)C1=C(C)NC(c2ccccc2)=CC1c1ccc(C)cc1 (configuration not stated),88
3,CC1=C(C(=O)SC(C)(C)C)C(/C(C)=C/c2ccccc2)C=C(c2ccccc2)N1 (configuration not stated),86.2
